A word on the inhibition: it is the share of the control response that was lost under treatment.

The target of assay [1] is T1, Estrogen receptor (Homo sapiens) (UniProt P03372).
T1 sequence (whole entry): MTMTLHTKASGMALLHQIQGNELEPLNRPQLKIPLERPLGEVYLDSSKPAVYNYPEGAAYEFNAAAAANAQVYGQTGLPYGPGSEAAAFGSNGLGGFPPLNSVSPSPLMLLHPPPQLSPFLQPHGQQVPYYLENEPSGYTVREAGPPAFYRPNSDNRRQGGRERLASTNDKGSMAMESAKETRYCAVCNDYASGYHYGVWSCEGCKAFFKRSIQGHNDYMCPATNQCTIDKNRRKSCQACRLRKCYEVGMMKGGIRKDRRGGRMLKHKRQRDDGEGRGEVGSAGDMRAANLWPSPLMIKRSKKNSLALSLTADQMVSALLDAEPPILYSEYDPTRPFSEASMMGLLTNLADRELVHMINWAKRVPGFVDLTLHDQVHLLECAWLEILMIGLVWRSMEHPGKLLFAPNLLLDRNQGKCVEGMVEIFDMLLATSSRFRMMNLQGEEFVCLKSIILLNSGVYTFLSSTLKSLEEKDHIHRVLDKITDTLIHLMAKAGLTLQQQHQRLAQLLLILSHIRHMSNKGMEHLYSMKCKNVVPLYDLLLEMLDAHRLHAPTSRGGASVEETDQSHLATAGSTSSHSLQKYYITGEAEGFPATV
The assay is described as follows: Antagonist activity at ER in human MCF7:WS8 cells assessed as inhibition of estradiol-induced cell growth by measuring DNA level after 7 days treated at highesy drug concentration by fluorescence analysis. The format is cell-based.

The target of assay [2] is T1, Estrogen receptor (Homo sapiens). The assay is described as follows: Agonist activity at ER in human MCF7:WS8 cells assessed as increase in PgR gene expression at 10^-6 M after 48 hrs by RT-PCR analysis. Format: cell-based. The method, boiled down: (§1)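 After 3 days estrogen starvation, MCF-7:WS8 cells were seeded at 300 000 cells/well and treated for 48 h, then harvested in Trizol. pS2, GREB1 and PgR mRNA measured by real-time PCR with primers checked by single-peak dissociation curves.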

Assay [3] has the same target. Nature of the assay: Agonist activity at ER in human MCF7:WS8 cells assessed as increase in cell growth by measuring DNA level at 10^-6 M after 7 days by fluorescence analysis. Format: cell-based. The method, boiled down:
(§2)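 MCF-7:WS8 cells kept 3 days in phenol red-free RPMI 1640 with 10% charcoal-stripped serum, then seeded at 10 000 cells/well. Next day treated with serial dilutions (10–12 to 10–6 M) or single therapeutic-level concentrations in estrogen-free medium. Medium changed every 2 days, 7 days total, triplicate points.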

The target is the same in assay [4]. The assay is described as follows: Agonist activity at ER in human MCF7:WS8 cells assessed as increase in GREB1 gene expression at 10^-6 M after 48 hrs by RT-PCR analysis. The format is cell-based. In short, it runs like this: as §1
For assay [5] the target is unchanged. Nature of the assay: Agonist activity at ER in human MCF7:WS8 cells assessed as increase in pS2 gene expression at 10^-6 M after 48 hrs by RT-PCR analysis. The format is cell-based. The method, boiled down: as §1
The target is the same in assay [6]. The assay is described as follows: Antagonist activity at ER in human MCF7:WS8 cells assessed as inhibition of estradiol-induced cell growth by measuring DNA level at 10^-6 M after 7 days by fluorescence analysis. The format is cell-based.
Assay [7] has the same target. Nature of the assay: Antagonist activity at ER in human MCF7:WS8 cells assessed as inhibition of estradiol-induced cell growth by measuring DNA level after 7 days by fluorescence analysis. Format: cell-based. As to conditions: concentration not given here.
Assay [8] has the same target. Nature of the assay: Agonist activity at ER in human MCF7:WS8 cells assessed as cell growth by measuring DNA level at 1.17 X 10^-9 M after 7 days by fluorescence analysis. The format is cell-based. In short, it runs like this: as §2
The nature of assay [9]: Effect on ER-alpha protein level in human MCF7:WS8 cells at 1 nM after 24 hrs by Western blot analysis. The format is functional. The method, boiled down: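 Cells estrogen-starved 3 days in phenol red-free RPMI 1640, 3 million seeded per 10 cm dish, treated 24 h. Lysates (20 μg protein by BCA) run on 4–12% Bis-Tris gels, blotted to nitrocellulose, probed with rabbit anti-ERα and anti-β-actin, detected by ECL. Densitometry normalized to β-actin, background subtracted, vehicle = 100%. Three independent experiments.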
(In general: In western blotting, separated proteins are transferred to a membrane and probed.)

Assay [10] concerns the target T1, Estrogen receptor (Homo sapiens). The assay is described as follows: Agonist activity at ER in human MCF7:WS8 cells assessed as cell growth by measuring DNA level at 0.56 X 10^-9 M after 7 days by fluorescence analysis. The format is cell-based. In short, it runs like this:
as §2

Active and inactive are the calls of the source. No cut-off for these calls is given here.

Regarding `COc1ccc(C2=C(c3ccccc3)CCCc3cc(O)ccc32)cc1`, the inhibition in assay [1] was 20%. Moreover, the result in assay [2], in assay [3], in assay [4] and in assay [5] was Active.
In the case of `CCOc1ccc(C2=C(c3ccccc3)CCCc3cc(O)ccc32)cc1`, the inhibition in assay [1] and in [6] was 20% each time. Moreover, the result in [2], in assay [3], in assay [4] and in assay [5] was Active.
As for `CCOc1ccc2c(c1)CCCC(c1ccccc1)=C2c1ccc(O)cc1`, in [1], the inhibition came to 20%. Besides, the result in assay [2], in assay [3], in [4] and in [5] was Active.
Consider `COc1ccc2c(c1)CCCC(c1ccccc1)=C2c1ccc(O)cc1`, for which the inhibition in assay [1] was 20%. Also, the result in assay [2], in assay [3], in [4] and in assay [5] was Active.
Take `CNCCOc1ccc2c(c1)CCCC(c1ccccc1)=C2c1ccc(O)cc1`: the inhibition in [1] and in [7] was 10% throughout. For the same compound, the result in assay [2], in assay [4] and in [5] was Active. Also, in assay [8], the result was inactive.
As to `C[C@]12CC[C@@H]3c4ccc(O)cc4CC[C@H]3[C@@H]1CC[C@@H]2O` [ESTRADIOL], the Activity in assay [9] is listed as 60%.
With `CN(C)CCOc1ccc2c(c1)CCCC(c1ccccc1)=C2c1ccc(O)cc1`, the result in assay [10] was inactive. Moreover, the inhibition in assay [1] turned out to be 20%. For the same compound, the outcome in assay [2], in assay [3], in assay [4] and in [5] was Active.
For the compound `CCC(=C(c1ccc(O)cc1)c1ccc(O)cc1)c1ccccc1`, the inhibition in assay [1] was found to be 20%. Also, the result in assay [2], in [3], in [4] and in assay [5] was Active.
As for `CCC(=C(c1ccc(O)cc1)c1ccc(O)cc1)c1ccc(O)cc1`, the inhibition in assay [1] stood at 20%. For the same compound, the result in assay [2], in assay [4] and in [5] was Active.

The record behind these values is ChEMBL document CHEMBL3286188 (J Med Chem, 2014).
